Measured values from publication PMC7422904 (Translational Vision Science & Technology, 2020).

What was measured:
[1] = tested on: ocular hypertensive rat eyes; type: in vivo, Wistar rats; settings: ocular hypertensive rats, single drop, Bimatoprost 8.8 µg/eye, N = 6
Procedure, shortened: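 Male Wistar rats (7–10 weeks) under i.p. ketamine/xylazine (90:10 mg/kg) plus topical 0.5% proxymetacaine. Right eye received 30 µL HA (10 mg/mL) intracamerally near the limbus, weekly for 3 weeks. Dosing (one 20 µL drop) began once IOP was raised. Groups: saline, test compound, bimatoprost, combination, normotensive saline; N = 6. IOP: TonoPen Vet on unsedated rats, mean of four readings.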

[2] = tested on: chicken chorioallantoic membranes; test: Hen's egg test in chorioallantoic membrane
Procedure, shortened: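 Fertilized hen eggs incubated 10 days at 37 ± 1°C and 60 ± 1% relative humidity. Shell opened and inner membranes removed. Test compound (40, 80, 160, 320 µg) applied to the CAM and watched for 300 s. Controls: 0.9% NaCl (negative) and 0.1 M NaOH (positive); N = 10. Onset times of hemorrhage, lysis and coagulation were weighted 5, 7 and 9 in the OII equation.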

Compound | ability to reduce IOP (in words) [1] | irritancy classification in words (HET-CAM) ([2]; PnPP-19 at all concentrations tested, NaOH at 0.1 M, 300 seconds) | OII ± SEM (ocular irritation index) ([2]; positive control 0.1 M, observed 300 seconds, N = 10)
CCNC(=O)CCC/C=C\C[C@@H]1[C@@H](/C=C/[C@@H](O)CCc2ccccc2)[C@H](O)C[C@@H]1O [Bimatoprost] | not able to reduce IOP |  | 
[Na+].[OH-] [0.1 M NaOH, sodium hydroxide] |  | severely irritating | 20.11± 0.32
